Measured values from different studies.
Protocols differ between the studies behind these lines.
Target: Casein kinase I isoform gamma-2 (CSNK1G2, Homo sapiens, UniProt P78368)

COc1ncc2cc3ccccc3nc2c1C#N
remaining binding (cell-free assay; competition with immobilised ligand; 5 µM): 98%

Cn1nc(C(F)(F)F)cc1-c1cnc(N2CCc3cc(S(=O)(=O)Nc4c(F)cc(Cl)cc4F)cc(N4CCCC4=O)c32)nc1
remaining binding (cell-free assay; competition with immobilised ligand; 1 µM): 100%

CN(C)c1nccc(-c2cnn3ncccc23)n1
remaining binding (binding; 1 µM): 85%

CNCc1ccccc1-c1csc([C@@H](C)Nc2nc(C)nc3cc(OC)c(OC)cc23)c1
remaining binding (cell-free assay; competition with immobilised ligand; 1 µM): 98%

COc1cnc(Nc2cccc(S(N)(=O)=O)c2)nc1N1CCN(c2ccccc2)C(=O)C1
remaining binding (binding; competition with immobilised ligand; 1 µM): 96%

O=C(NCC1CCOCC1)c1n[nH]cc1NC(=O)c1c(F)cccc1F
remaining binding (binding; competition with immobilised ligand; 1 µM): 83%

O=C(NCCCN1CCOCC1)c1ccc(Nc2ncc(Cl)c(-c3ccc(Cl)s3)n2)cc1
remaining binding (binding; competition with immobilised ligand; 1 µM): 100%

c1cncc(-c2cccc(Nc3nccc(NC4CCCCC4)n3)c2)c1
remaining binding (binding; competition with immobilised ligand; 10 µM): 80%

C[C@H]1CCN(c2nccc(-c3cnn4ncccc34)n2)C1
remaining binding (binding; 1 µM): 64%

O=C(c1ccc(Nc2nccc(-c3cc4ccccc4s3)n2)cc1)N1CCC(N2CCCC2)CC1
remaining binding (binding; competition with immobilised ligand; 1 µM): 94%

Cc1cnn2ncc(-c3ccnc(N(C)C)n3)c2c1
remaining binding (binding; 1 µM): 100%

CNC(=O)[C@@H]1CC[C@@H](n2c(-c3ccc4cnccc4c3)nc3ccc(C(=O)NCc4cccc(C(N)=O)c4)cc32)C1
remaining binding (binding; competition with immobilised ligand; 1 µM): 97%

CN([C@@H]1CCc2c(CC(=O)O)c3cc(S(C)(=O)=O)ccc3n2C1)S(=O)(=O)c1ccc(F)cc1
remaining binding (cell-free assay; competition with immobilised ligand; 1 µM): 100%

F[C@@H]1CCN(c2nccc(-c3cnn4ncccc34)n2)C1
remaining binding (binding; 1 µM): 74%

Cn1cc(Cl)c2c(Oc3c(F)cc(Nc4cc(Cl)nc(N)n4)cc3F)ccnc21
remaining binding (cell-free assay; competition with immobilised ligand; 0.1 µM): 83%

O=C(NCCCN1CCOCC1)c1ccc(Nc2nccc(-c3cc4ccccc4s3)n2)cc1
remaining binding (binding; competition with immobilised ligand; 1 µM): 100%

N[C@@H]1CCN(c2nccc(-c3cnn4ncccc34)n2)C1
remaining binding (binding; 1 µM): 82%

COc1ccc2c(c1)O[C@@H](c1ccc(OC)c(OC)c1)C[C@H]2NC(=O)C1(c2ccc3c(c2)OC(F)(F)O3)CC1
remaining binding (cell-free assay; competition with immobilised ligand; 1 µM): 88%

CN(C)c1nccc(-c2cnc3ncccn23)n1
remaining binding (binding; 1 µM): 89%

CN([C@@H]1CCc2c(CC(=O)O)c3ccccc3n2C1)S(=O)(=O)c1ccc(F)cc1
remaining binding (cell-free assay; competition with immobilised ligand; 1 µM): 100%
